# OX1R antag-1 = blocks the human orexin 1 receptor; inhibition, % at 6.6 µM; O43613; hit rate 1.8% among 330,000; OX1R-expressing cells, FRET antagonist read-out; in the data active = inhibition mostly above about 38%, no sharp cut-off; inactive = mostly below about 40%;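 also: 0% = agonist challenge alone and 100% = reference antagonist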
# Target sequence (O43613 whole entry, looked up): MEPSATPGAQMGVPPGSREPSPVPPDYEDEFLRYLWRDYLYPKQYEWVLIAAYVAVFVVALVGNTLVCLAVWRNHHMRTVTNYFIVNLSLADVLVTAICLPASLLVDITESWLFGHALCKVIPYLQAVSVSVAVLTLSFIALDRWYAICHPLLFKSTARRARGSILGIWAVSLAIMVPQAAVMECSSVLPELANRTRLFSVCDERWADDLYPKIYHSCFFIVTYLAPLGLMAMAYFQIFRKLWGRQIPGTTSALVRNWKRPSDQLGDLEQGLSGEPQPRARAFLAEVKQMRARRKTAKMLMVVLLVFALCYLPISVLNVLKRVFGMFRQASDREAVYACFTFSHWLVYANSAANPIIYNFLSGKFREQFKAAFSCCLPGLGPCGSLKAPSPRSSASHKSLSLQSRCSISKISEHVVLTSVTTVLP
# TRPML3 agonist = agonists of human TRPML3 channel. HEK293 TRPML3-YFP, Fluo-8 calcium fluorescence; 100% = the carbachol control signal. activation, % at 3 µM. hit rate 0.29% among 220,000;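 active = activation above its plate's cutoff, the mean activation of the plate's test wells plus 3 SD, cut at about 12% in these data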;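 also: 0% = DMSO only wells and 100% = carbachol wells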
#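 Material: TRPML3-YFP stable HEK293 cells | Dosing: One concentration, 3 µM nominal, 0.3% DMSO | Timing: 125 s total fluorescence read per well | Technique: Fluo-8 calcium dye fluorescence, ex 470-495, em 515-575 nm | Measure: Percent activation from peak-to-basal fluorescence ratio, scaled between DMSO and carbachol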
# OX1R antag-2 = blocks the human orexin 1 receptor. inhibition, % at 5 µM. CHO/OX1R cells, Fluo-8 calcium fluorescence, orexin A. O43613. hit rate 0.43% among 330,000;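 active = inhibition above its plate's threshold, mean inhibition of all tested compounds on the plate plus 3 SD, cut at about 37% in these data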;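 also: 0% = orexin A challenge wells and 100% = SB-334867-A antagonist wells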
# TRPN1 ag = activates the zebrafish TRPN1 channel; HEK293 zebrafish TRPN1-YFP, Fluo-8 calcium fluorescence; 100% = response to 87 µM carbachol; activation, % at 3 µM; hit rate 0.18% among 220,000; AID 1424;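 active = activation above its plate's cutoff, the mean activation of test wells on that plate plus 3 SD, cut at about 19% in these data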;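 also: 0% = DMSO alone and 100% = 87 µM carbachol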
#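 Material: zebrafish TRPN1-YFP in HEK293 cells; Doses: single test compound dose, 3 µM nominal, 0.3% DMSO; Timing: dye loading 1 h at 37 °C, then 30 min room temperature; Technique: intracellular calcium fluorescence with Fluo-8; Benchmarks: high carbachol 87 µM, low DMSO alone.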
# CHO parental Ca = counter-screen: ATP calcium response change in parental CHO cells; AID 463079; inhibition, % at 5.6 µM; parental CHO-K1, ATP-induced calcium, Fluo-8 fluorescence; hit rate 0.63% among 330,000;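 active = inhibition above that plate's mean sample inhibition plus 3 SD, cut at about 26% in these data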;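 also: 0% = ATP-challenged DMSO wells and 100% = DMSO wells without ATP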
#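 test system = CHO parental line | reagent = ATP stimulus | measured by = intracellular calcium via Fluo-8 no-wash fluorescent dye | control set = ATP and no-ATP DMSO wells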
# Starred values were filed as active, the others as inactive; · = no result given. The list is not random: actives were taken first. Their share in the collection is about 2.5%.
SMILES,OX1R antag-1,TRPML3 agonist,OX1R antag-2,TRPN1 ag,CHO parental Ca
CCCOc1cccc(C2C(C(=O)c3ccc(C)o3)=C(O)C(=O)N2c2nc(C)c(C(C)=O)s2)c1 (stereo not given),12.0,·,-26.8,·,-20.4
O=C(c1ccc([N+](=O)[O-])s1)N1CCN(c2ccccc2)CC1,53.9*,0.3,-17.3,1.3,-1.9
CCOc1ccc(S(=O)(=O)Nc2cnc3ccccc3c2)cc1,27.7,·,-3.9,·,34.9*
Nc1[nH]c2cc([N+](=O)[O-])ccc2c1-c1ccccn1,16.8,·,51.2*,·,36.6*
CC1(C)CC(=O)C(N=Nc2ccc(OC(F)F)cc2)=C(O)C1,55.5*,1.9,-16.2,4.0,-7.9
CN(C)S(=O)(=O)c1cccc(COC(=O)Cc2c(F)cccc2Cl)c1,31.9,·,-14.4,·,45.4*
N#Cc1cc([N+](=O)[O-])ccc1NC(=O)COC(=O)C1CCC(=O)N1 (stereo not given),42.5*,·,-13.7,·,-5.0
CC(=O)Nc1ccc(NC(=O)C(C)OC(=O)C2CCN(S(=O)(=O)c3ccc4c(c3)OCCO4)CC2)cc1 (stereo not given),8.4,·,-14.9,·,-5.8
CCN(Cc1cnn(C)c1)Cc1nc(C(c2ccccc2)c2ccccc2)no1,23.7,-1.3,-28.2,-1.8,-23.2
CSc1ccc(C(=O)NCC(=O)O)cc1[N+](=O)[O-],52.7*,1.0,-18.1,0.5,-9.4
O=C(Nc1ccc([N+](=O)[O-])cc1)c1ccccc1,15.3,·,7.1,·,3.1
COc1ccc(CCNC(=O)CSc2nnc(-c3ccccc3)c3ccccc23)cc1OC,72.7*,-1.2,-13.7,-2.6,-27.1
CCc1ccccc1NC(=O)CSc1nc(-c2ccccc2)nn1C(=O)c1cccc([N+](=O)[O-])c1,42.2*,-0.7,-16.8,1.4,-22.2
N=c1c(C(=O)NCC2CCCO2)cc2c(=O)n3ccccc3nc2n1Cc1ccco1 (stereo not given),57.1*,·,-10.3,·,-10.0
CC(NC(=O)c1ccco1)C(=O)N1CC=C(c2ccccc2)CC1 (stereo not given),1.1,·,-5.5,·,-7.3
O=C1C=C(c2cccc3c2oc2ccccc23)C[C@@H](c2ccc(F)cc2)C1,8.8,·,-31.0,·,-37.5
O=C(/C=C/c1ccco1)Nc1ccc2nn(-c3ccccc3)nc2c1,76.8*,0.3,17.9,2.1,5.7
COc1ccc(C(O)(C(C)C)C(CN2CCOCC2)c2ccc(Cl)cc2)cc1 (stereo not given),-5.6,·,-47.9,·,-32.8
CCOC(=O)C1=C(COc2ccccc2)NC(=O)NC1c1ccc(Br)cc1 (stereo not given),10.2,·,-38.0,·,-34.6
N/C(=N\OC(=O)COc1ccc2ccccc2c1Br)c1ccncc1,29.1,0.8,2.7,-1.7,-13.4
N#Cc1cc([N+](=O)[O-])ccc1NC(=O)COC(=O)C12CC3CC(CC(C3)C1)C2,32.8,1.7,-26.2,0.6,-9.9
CNC(=O)c1ccccc1NC(=O)C1CC(=O)N(c2ccc(OC)cc2)C1 (stereo not given),5.1,0.8,-8.9,0.3,-8.8
COc1ccc2cc(CCNS(=O)(=O)c3c(C)cc(C)cc3C)c(=O)[nH]c2c1,76.1*,·,11.4,·,-8.6
COC(=O)c1cn(NC(=O)Cc2cccc(OC)c2)c(=O)c2ccccc12,72.3*,-0.1,-21.0,-0.6,-23.0
COc1cccc(CNC(=O)c2ccc(NC(=O)CC3SC(N4CCCC4)=NC3=O)cc2)c1 (stereo not given),3.8,·,9.1,·,-2.8
SMILES,OX1R antag-1,TRPML3 agonist,OX1R antag-2,TRPN1 ag,CHO parental Ca
O=c1c2ccccc2oc2cc(C#CC3(O)CCCCC3)ccc12,60.9*,·,-20.3,·,-34.2
Cc1onc(-c2c(Cl)cccc2Cl)c1C(=O)c1c[nH]c(C(=O)NCC2CCCO2)c1 (stereo not given),22.0,1.8,-32.9,2.4,2.0
CS(=O)(=O)N(Cc1ccc(Cl)cc1)c1ccc(C(=O)N2CCN(c3ccccc3)CC2)cc1,4.5,1.0,24.4,0.4,33.7*
O=C(O)c1cc2ccccc2c(N=Nc2cccnc2)c1O,73.6*,·,-12.5,·,-8.3
CCOc1ccc(OCC(=O)OCC(=O)NNC(=O)c2ccc([N+](=O)[O-])cc2)cc1,56.8*,·,3.3,·,6.9
O=C(COc1ccccc1Br)N1CCN(C(=O)c2ccco2)CC1,7.0,·,-23.1,·,-10.4
N#Cc1cc([N+](=O)[O-])ccc1NC(=O)CSc1n[nH]c(=O)[nH]c1=O,44.9*,·,-12.9,·,-13.4
Cc1cc(N)n2nc(C)c(-c3ccccc3)c2n1,63.5*,-0.6,-9.3,-3.2,-11.5
N#Cc1ccc(C(=O)NC23CC4CC(CC(C4)C2)C3)cc1,-7.2,·,-35.4,·,-5.6
